In ChEMBL document CHEMBL1130112, “H3-receptor antagonists: synthesis and structure-activity relationships of para- and meta-substituted 4(5)-phenyl-2-[[2-[4(5)-imidazolyl]ethyl]thio]imidazoles” (J Med Chem, 1997):
The source made the active and inactive calls. No cut-off for these calls is given here.

Tests used:
[1] = biological target: Histamine H3 receptor (Rattus norvegicus, UniProt Q9QYN8); test: Inhibition of [3H]NAMHA binding to rat brain membrane histamine H3-receptor
[2] = dissociation constant corresponding to the 4(5)-phenyl-2-thiomidazole; type: ADME; conditions: read-out: pKa,2
Outline: (§1)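 pH-metric titration at 25.0 ± 0.1 °C with 0.15 M KCl, samples 0.5–4 mM; for poorly water-soluble compounds, values from 15–60 wt % methanol/water with Yasuda–Shedlovsky extrapolation; refined by nonlinear least squares.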

[3] = dissociation constant corresponding to the 4(5)-alkylimidazole; type: ADME; conditions: read-out: pKa,1; outline: as §1
[4] = LogP of the free base (neutral species).; type: physicochemical; conditions: octanol/water
Outline: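 pH-metric method: octanol/water titrations with Bjerrum plots, 0.15 M KCl ionic strength, 25.0 ± 0.1 °C, samples 0.5–4 mM; constants refined by nonlinear least squares.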

[5] = biological target: Histamine H3 receptor (Cavia porcellus, UniProt Q9JI35); test: Histamine H3-antagonist potency on electrically stimulated guinea pig ileum; type: functional, tissue-based; conditions: read-out: pA2 (converted)
Chain of Histamine H3 receptor (Cavia porcellus, UniProt Q9JI35) (Q9JI35 whole entry): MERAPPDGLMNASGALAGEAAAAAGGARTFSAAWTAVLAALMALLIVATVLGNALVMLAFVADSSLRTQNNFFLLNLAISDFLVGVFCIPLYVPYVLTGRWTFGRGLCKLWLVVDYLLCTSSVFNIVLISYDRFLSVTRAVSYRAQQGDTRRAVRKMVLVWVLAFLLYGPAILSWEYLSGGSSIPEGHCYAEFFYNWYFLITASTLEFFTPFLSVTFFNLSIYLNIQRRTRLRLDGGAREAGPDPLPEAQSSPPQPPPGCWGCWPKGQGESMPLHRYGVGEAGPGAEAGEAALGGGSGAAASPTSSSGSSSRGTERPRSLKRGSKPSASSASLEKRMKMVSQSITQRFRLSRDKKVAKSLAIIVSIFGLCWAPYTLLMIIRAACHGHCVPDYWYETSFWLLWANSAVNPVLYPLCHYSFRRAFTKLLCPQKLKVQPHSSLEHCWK
Outline: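 Guinea pig (350–550 g) terminal ileum under 1 g load in Krebs Henseleit, 37 °C, O₂ 95%:CO₂ 5%, equilibrated ≥60 min; transmural stimulation (0.1 Hz, 1 ms, submax voltage). Compounds up to 10⁻⁶ M, 30 min, then cumulative (R)-α-methylhistamine (10⁻⁹–10⁻⁶ M) inhibiting twitch, recorded isometrically. pA₂ by Schild regression; mean ± SEM of 10–12 observations.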

[6] = biological target: Histamine H3 receptor (Cavia porcellus) (UniProt Q9JI35); test: Compound was tested for H3-antagonist potency on electrically stimulated guinea pig ileum; Unsurmountable antagonism at concentration > 10^-7 M; type: functional, tissue-based
Chain of Histamine H3 receptor (Cavia porcellus) (Q9JI35 whole entry): as above

Chain of Histamine H3 receptor (Rattus norvegicus, UniProt Q9QYN8) (Q9QYN8 whole entry): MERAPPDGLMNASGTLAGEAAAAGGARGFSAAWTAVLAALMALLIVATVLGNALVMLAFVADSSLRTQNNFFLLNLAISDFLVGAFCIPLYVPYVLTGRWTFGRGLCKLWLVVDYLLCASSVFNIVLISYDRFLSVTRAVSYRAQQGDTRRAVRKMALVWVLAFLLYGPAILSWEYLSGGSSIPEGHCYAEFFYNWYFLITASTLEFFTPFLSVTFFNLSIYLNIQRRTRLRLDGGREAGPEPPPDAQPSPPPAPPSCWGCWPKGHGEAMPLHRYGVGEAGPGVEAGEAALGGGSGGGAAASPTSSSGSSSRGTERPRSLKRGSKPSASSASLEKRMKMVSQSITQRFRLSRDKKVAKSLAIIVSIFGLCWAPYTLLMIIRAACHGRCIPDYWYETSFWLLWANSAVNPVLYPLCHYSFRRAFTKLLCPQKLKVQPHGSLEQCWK

Ki [1] [nM]	pKa [2]	pKa [3]	logP [4]	Kb [5] [nM]	pA2 [6]	Compound
2.95	6.93	3.84	3.72	50.1	–	O=S(=O)(Oc1ccc(-c2cnc(SCCc3c[nH]cn3)[nH]2)cc1)c1ccccc1
39.8	7.03	4.34	4.09	–	inactive	CCCc1ccc(-c2c[nH]c(SCCc3c[nH]cn3)n2)cc1
30.9	6.89	3.21	2.43	3.47	–	O=[N+]([O-])c1cccc(-c2c[nH]c(SCCc3c[nH]cn3)n2)c1
16.2	7.05	4.01	1.61	145	–	NC(=O)c1cccc(-c2cnc(SCCc3c[nH]cn3)[nH]2)c1
29.5	–	–	–	52.5	–	CN(C)c1ccc(-c2c[nH]c(SCCc3c[nH]cn3)n2)cc1
52.5	6.94	3.13	2.75	16.2	–	O=[N+]([O-])c1ccc(-c2cnc(SCCc3c[nH]cn3)[nH]2)cc1
–	7.06	4.3	4.11	148	–	CCCCOc1ccc(-c2cnc(SCCc3c[nH]cn3)[nH]2)cc1
28.2	7.07	3.63	1.4	117	–	NC(=O)c1ccc(-c2c[nH]c(SCCc3c[nH]cn3)n2)cc1
9.33	7.04	4.04	3.7	–	inactive	CCCOc1cccc(-c2c[nH]c(SCCc3c[nH]cn3)n2)c1

Compound	Ki [1] [nM]	pKa [2]	pKa [3]	logP [4]	Kb [5] [nM]	pA2 [6]
Clc1ccc(-c2c[nH]c(SCCc3c[nH]cn3)n2)cc1	35.5	7.1	4.12	3.66	1.35	–
Brc1cccc(-c2cnc(SCCc3c[nH]cn3)[nH]2)c1	14.1	7.08	3.9	3.76	7.76	–
c1ccc(-c2cnc(SCCc3c[nH]cn3)[nH]2)cc1	14.1	7.07	4.28	2.62	6.46	–
